FGF22 binding: shifts melting point of recombinant human FGF22 | 1.5% of 340,000 active | activity (Tm shift, normalised), % at 9.99 µM | recombinant FGF22 thermal shift, SYPRO orange fluorescence; percent of sucrose octasulfate shift, DMSO zero;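 active = mean Tm shift, scaled 0 neutral to 100 positive control, at about 1.3% or above, every replicate too, limit read from the data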
F508del corr: CFTR F508del correction in bronchial cells. 0.36% of 350,000 active. activity (quench increase), % at 7.58 µM. CFBE cells, YFP halide quenching; stimulated with forskolin plus potentiator P3; % fluorescence drop versus neutral controls;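 active = mean added fluorescence quench of at least 8% versus neutral control, with both replicates also reaching 8%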;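 also: cells transiently co-express mutant CFTR-F508del with the halide-sensitive YFP; corrector assay measuring rescue of mutant channel to the surface after 24 h compound exposure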
S100A4 inh HTS: blocks human S100A4 binding to myosin IIA peptide; inhibition, % at 10.7 µM; AID 652163; 0.14% of 360,000 active; P26447; S100A4/TAMRA-MyoIIA peptide fluorescence polarization;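 active = mean inhibition of at least 70% across replicates, with every replicate also reaching that level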
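Test system: S100A4 monomer protein. Medium: HEPES buffer with Ca2+, pH 7.2. Reagent: fluorescent myosin IIA peptide, 5 nM. Compound dosing: single-point compound testing. Timing: 5 min between mix addition and reading. Benchmarks: DMSO neutral and TFP positive wells.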
HIV Env fusion: inhibitors of HIV Env-mediated cell fusion. HeLa-JRFL Env/CEM21 cell fusion, luciferase. inhibition, % at 12.3 µM. 1.1% of 360,000 active;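 active = mean replicate inhibition score of at least 50 and every replicate individually at or above 50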;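 also: 0% = plate neutral controls and 100% = maraviroc near 300 nM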
E-selectin induc: induces E-selectin expression in human endothelial cells; P16581; HUVEC E-selectin immunofluorescence imaging; normalized: neutral wells 0, TNF-alpha wells 100; activation, % at 7.58 µM; 0.37% of 260,000 active; AID 686992;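 active = mean E-selectin-positive cell signal at least 10% of the positive control, reached in at least 60% of replicates, without over 20% cell loss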
Target sequence (P16581 whole entry, looked up): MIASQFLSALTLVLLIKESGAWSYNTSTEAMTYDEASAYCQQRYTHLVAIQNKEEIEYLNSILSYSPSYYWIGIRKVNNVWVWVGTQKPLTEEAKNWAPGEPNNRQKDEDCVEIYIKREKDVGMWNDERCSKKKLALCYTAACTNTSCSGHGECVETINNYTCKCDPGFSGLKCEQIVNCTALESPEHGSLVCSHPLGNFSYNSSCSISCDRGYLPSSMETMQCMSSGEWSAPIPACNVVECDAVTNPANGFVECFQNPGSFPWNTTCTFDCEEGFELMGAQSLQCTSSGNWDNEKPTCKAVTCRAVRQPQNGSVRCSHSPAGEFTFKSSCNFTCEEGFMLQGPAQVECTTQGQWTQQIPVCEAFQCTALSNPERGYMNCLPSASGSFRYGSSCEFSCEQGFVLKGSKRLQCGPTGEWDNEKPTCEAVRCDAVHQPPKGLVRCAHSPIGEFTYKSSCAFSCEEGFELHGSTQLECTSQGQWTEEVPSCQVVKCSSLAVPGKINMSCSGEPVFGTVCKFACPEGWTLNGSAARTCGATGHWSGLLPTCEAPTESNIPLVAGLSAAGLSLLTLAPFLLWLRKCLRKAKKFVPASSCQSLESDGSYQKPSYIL
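Material: HUVEC primary endothelial cells; Amount: 3,000 cells per well; Dosing: single concentration; Medium: EGM-2 growth medium on 0.1% gelatin-coated wells; Read-out basis: percent E-selectin-positive cells; Signal: immunofluorescence imaging; Control set: TNF-alpha, DMSO.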
Numbers without * were called inactive; [ ] = remark or other dose. Compounds with a hit are over-represented: about 2.7% of the library has one in this group of screens.

Results for C[C@H]1CN([C@@H](C)CO)C(=O)c2cc(NS(=O)(=O)c3ccc(F)cc3)ccc2O[C@H]1CN(C)S(=O)(=O)c1ccc(F)cc1 ?
FGF22 binding: 0; F508del corr: -2; S100A4 inh HTS: 2; HIV Env fusion: 58*[16.7 µM]; E-selectin induc: 0

What do the screens show for `COC(=O)[C@H](Cc1ccccc1)N(Cc1ccccc1)S(=O)(=O)N(Cc1ccccc1)[C@@H](Cc1ccccc1)C(=O)OC`?
FGF22 binding: 0; F508del corr: -2; S100A4 inh HTS: -4; HIV Env fusion: 80*; E-selectin induc: 0

How did CCOC(=O)N1CCN(C(=S)Nc2cc(S(=O)(=O)N3CCOCC3)ccc2Cl)CC1 do in these assays?
FGF22 binding: 45*; F508del corr: -1; S100A4 inh HTS: -4; HIV Env fusion: 15; E-selectin induc: 4

What do the screens show for `C/C=C/c1ccc([C@@H]2[C@@H](CO)N(C(=O)NCCC)[C@H]2CNC(=O)C2CC2)cc1`?
F508del corr: 3; E-selectin induc: 0

How did CN1CCN(c2ccccc2NC(=O)C(Cc2ccccc2)n2cccc2)CC1 (configuration not stated) do in these assays?
FGF22 binding: 0; F508del corr: -3; S100A4 inh HTS: -1; HIV Env fusion: 77*; E-selectin induc: 5

Results for Cc1ccc(-c2ccc3c(c2)O[C@@H](CN(C)C(=O)Nc2ccc(F)cc2)[C@@H](C)CN([C@@H](C)CO)S3(=O)=O)cc1 ?
FGF22 binding: 1; F508del corr: 8.5*; S100A4 inh HTS: 3; HIV Env fusion: 13[16.7 µM]; E-selectin induc: 0

What do the screens show for `O=C(CSc1ncn[nH]1)NN(c1ccccc1)c1ccccc1`?
FGF22 binding: 44*; F508del corr: -2; S100A4 inh HTS: -5; HIV Env fusion: -11

What do the screens show for `CCC(=O)Nc1ccc2c(c1)C(=O)N(C)[C@@H]1CC[C@@H](CC(=O)NC3CCCC3)O[C@@H]1CO2`?
FGF22 binding: 0; F508del corr: -2; S100A4 inh HTS: -4; HIV Env fusion: -8[16.7 µM]; E-selectin induc: 0

Results for Cc1ccccc1OCc1n(CC(=O)OC2CC(C)CCC2C(C)C)c2ccccc2[n+]1C (configuration not stated) ?
FGF22 binding: 43*; F508del corr: -2; S100A4 inh HTS: -11; HIV Env fusion: 71*

Results for CO[C@H]1CN(C)C(=O)c2ccc(NC(=O)C3CC3)cc2OC[C@@H](C)N(C(=O)Cc2ccccn2)C[C@H]1C ?
FGF22 binding: 0; F508del corr: 2; S100A4 inh HTS: -2; E-selectin induc: 0

What do the screens show for `CCN=C1S/C(=C\c2cn(C(C)=O)nc2-c2ccccc2)C(=O)N1CC`?
HIV Env fusion: -108

Results for CC(=O)NS(=O)(=O)c1ccc(N=NN2CCCCC2)cc1 ?
FGF22 binding: 0; S100A4 inh HTS: -12; HIV Env fusion: -10; E-selectin induc: -1

What do the screens show for `CCN(CC)C(=S)SCC(=O)Nc1ccc(S(N)(=O)=O)cc1`?
FGF22 binding: 43*; F508del corr: 6; S100A4 inh HTS: -7; HIV Env fusion: 9; E-selectin induc: 0

Results for CCN(CC(=O)Nc1cc(Cl)ccc1C)C(=O)C1CCN(c2ncnc3sc(C)c(C)c23)CC1 ?
FGF22 binding: 0; F508del corr: -1; S100A4 inh HTS: -6; HIV Env fusion: 61*; E-selectin induc: 0

Results for CCN(CC)S(=O)(=O)c1ccc(/C=C/C(=O)OCC(=O)Nc2ccc(C(N)=O)cc2)cc1 ?
FGF22 binding: 43*; F508del corr: 1; S100A4 inh HTS: -5; HIV Env fusion: 2

How did O=C(C[C@@H]1CC[C@@H](NC(=O)c2cnccn2)[C@@H](CO)O1)NCc1ccccc1F do in these assays?
FGF22 binding: 0; F508del corr: 0; S100A4 inh HTS: 5; HIV Env fusion: -4[16.7 µM]; E-selectin induc: 0

What do the screens show for `O=C(O)c1ccccc1N1C(=O)C2C3CCC(C3)C2C1=O` (configuration not stated)?
FGF22 binding: 0; F508del corr: 0; S100A4 inh HTS: -1; HIV Env fusion: -10; E-selectin induc: 5

Results for C[C@@H]1CN([C@@H](C)CO)C(=O)c2cc(NC(=O)Nc3ccc4c(c3)OCO4)ccc2O[C@@H](C)CCCCO[C@H]1CN(C)CC1CCCCC1 ?
FGF22 binding: 1.4*; F508del corr: 2; S100A4 inh HTS: 3; HIV Env fusion: 2[16.7 µM]; E-selectin induc: 0

What do the screens show for `CO[C@H]1CN(C)C(=O)c2cc(NC(=O)Nc3cc(F)ccc3F)ccc2OC[C@H](C)N(C(=O)c2cnccn2)C[C@H]1C`?
FGF22 binding: 0; F508del corr: -5; S100A4 inh HTS: -21; E-selectin induc: 0

What do the screens show for `Cc1cccc(-n2nc(CC#N)c(C#N)c2N)c1`?
FGF22 binding: 44*; F508del corr: 1; S100A4 inh HTS: -2; HIV Env fusion: -9

How did CCC(=O)N(C)C[C@@H]1Oc2ncc(-c3ccccc3F)cc2C(=O)N([C@@H](C)CO)C[C@@H]1C do in these assays?
FGF22 binding: 0; F508del corr: -2; S100A4 inh HTS: -8; HIV Env fusion: -11[16.7 µM]; E-selectin induc: 0

How did CCCCC12CN3CC(C)(CN(C1)C3c1ccc([N+](=O)[O-])o1)C2=O (configuration not stated) do in these assays?
FGF22 binding: 0; F508del corr: 2; S100A4 inh HTS: -2; HIV Env fusion: -2; E-selectin induc: 0

What do the screens show for `Fc1ccc(C(c2nnnn2CCc2ccccc2)N2CCCc3ccccc32)cc1` (configuration not stated)?
HIV Env fusion: 90*

What do the screens show for `CC1CCN(C(c2nnnn2CCc2ccccc2)C(C)C)CC1` (configuration not stated)?
FGF22 binding: 0; F508del corr: -1; S100A4 inh HTS: -8; HIV Env fusion: 11; E-selectin induc: 0

Results for Cc1nnc(SCC(=O)Nc2nsc(-c3ccccc3)n2)s1 ?
HIV Env fusion: 57*

What do the screens show for `COc1ccc([C@@H]2[C@@H]3C(=O)N(C(C)(C)C)C(=O)[C@@H]3[C@]3(CC(C)C)C(=O)N(c4cccc(Br)c4)C(=O)N23)cc1`?
FGF22 binding: 0; F508del corr: 5; S100A4 inh HTS: -6; HIV Env fusion: 90*

What do the screens show for `C[C@@H]1CN([C@H](C)CO)C(=O)c2cccc(NC(=O)Nc3ccc(F)cc3)c2O[C@@H]1CN(C)S(=O)(=O)c1cn(C)cn1`?
F508del corr: -2; HIV Env fusion: 32[16.7 µM]; E-selectin induc: 80*

How did O=C(NNC(=S)Nc1ccc(F)c(Cl)c1)c1ccccc1Br do in these assays?
FGF22 binding: 2.1*; F508del corr: 4; S100A4 inh HTS: -13; HIV Env fusion: -5

What do the screens show for `C[C@H](CO)N1C[C@H](C)[C@@H](CN(C)S(=O)(=O)c2cn(C)cn2)OCc2ccccc2-c2c(n(C)c3ccccc23)C1=O`?
FGF22 binding: 0; F508del corr: 2; S100A4 inh HTS: -4; HIV Env fusion: 1[16.7 µM]; E-selectin induc: -4
